In assay [1] the test system is C. albicans, T. mentagrophytes, T. rubrum, and M. gypseum. Description: Antifungal activity, paper disk diffusion, statements over all fungi. Format: cell-based. The following applies: all fungus. In a few lines: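 Fungi (C. albicans, T. mentagrophytes, T. rubrum, M. gypseum) were swabbed onto Potato Dextrose Agar plates. Inocula were prepared in LB broth for 24 h at 37 °C. 6 mm paper disks were loaded with 30 μL of test compound at 3.125–300 μM. Fluconazole (1 mg mL−1) was the standard.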
On the technique in general: Agar diffusion results depend on both activity and mobility in agar.

The subject of assay [2] is NO production in RAW264.7 cells. Description: Inhibition of NO production in LPS-stimulated RAW264.7 cells. Format: cell-based. The following applies: Mus musculus, RAW264.7, read-out: IC50 of NO inhibition. The gist of the method: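 RAW 264.7 cells were grown in DMEM with 2 mM L-glutamine, 10 mM HEPES, 1 mM sodium pyruvate and 10% FBS. Cells were seeded at 2 × 10^5 per well and incubated 3 days at 37 °C, 5% CO2. Nitric oxide was quantified with Griess reagent, L-NMMA served as positive control, and IC50 was reported.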

Assay [3] deals with E. coli, P. aeruginosa, MRSA, S. faecalis. Description: Antibacterial activity, paper disk diffusion, statements over several bacteria. The following applies: for inhibition in words: printed as E. coli, P. aeruginosa, and MRSA in the antifungal section. Format: cell-based. In a few lines: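 Bacteria (E. coli, P. aeruginosa, S. faecalis, MRSA) were grown in LB broth for 24 h at 37 °C, then swabbed evenly onto Mueller–Hinton agar. 6 mm paper disks received 30 μL of test compound at 3.125–300 μM. Ampicillin (1 mg mL−1) was the standard.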

The target in the next assay is α-glucosidase enzyme (Saccharomyces cerevisiae, UniProt P53341). Description: Alpha-glucosidase inhibition. Format: biochemical.

Values after ≈ are worked out from the molar mass of the structure shown.

A word on the IC50: it is the midpoint of a concentration-inhibition curve. As a reminder, the MIC is the lowest concentration found to suppress growth.

Chain of α-glucosidase enzyme (P53341 whole entry): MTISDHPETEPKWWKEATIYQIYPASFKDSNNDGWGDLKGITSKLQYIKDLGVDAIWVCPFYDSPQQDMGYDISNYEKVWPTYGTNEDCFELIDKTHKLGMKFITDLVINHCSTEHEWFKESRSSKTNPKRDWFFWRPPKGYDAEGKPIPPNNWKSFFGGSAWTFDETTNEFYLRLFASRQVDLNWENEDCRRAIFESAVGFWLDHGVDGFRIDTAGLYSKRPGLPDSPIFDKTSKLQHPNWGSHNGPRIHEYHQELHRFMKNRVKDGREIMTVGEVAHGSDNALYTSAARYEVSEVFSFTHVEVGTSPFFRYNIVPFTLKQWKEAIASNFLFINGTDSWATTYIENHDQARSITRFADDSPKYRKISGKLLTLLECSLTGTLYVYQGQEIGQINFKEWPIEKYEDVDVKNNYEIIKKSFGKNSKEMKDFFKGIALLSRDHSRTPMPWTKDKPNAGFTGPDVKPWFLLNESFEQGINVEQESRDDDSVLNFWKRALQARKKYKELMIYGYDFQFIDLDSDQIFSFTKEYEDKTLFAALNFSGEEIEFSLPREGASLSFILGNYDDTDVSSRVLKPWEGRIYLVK

On to `COC(=O)C1=CO[C@@H](O[C@@H]2O[C@H](CO)[C@@H](O)[C@H](O)[C@H]2O)[C@H]2[C@@H]1[C@H](O)C[C@]2(C)OC(C)=O` [Compound 3, barlerin], for which the “antifungal inhibition in words” value in assay [1] is “weak inhibitions or inactive”.
On to `C[C@]1(OC(=O)/C=C/c2ccccc2)C[C@@H](O)[C@]2(O)C=CO[C@@H](O[C@@H]3O[C@H](CO)[C@@H](O)[C@H](O)[C@H]3O)[C@@H]21` [Compound 4, harpagoside], for which, in assay [1], the “antifungal inhibition in words” value was “weak inhibitions or inactive”. In addition, in assay [2], the IC50 worked out at 25.9 ± 3.32 µM.
With `O=C(O)c1c[nH]c2ccccc12` [Compound 6, indole-3-carboxylic acid], the inhibition in words result in assay [3] is “weak inhibitions or inactive”.
Turning to `C[C@H]1[C@H](C)CC[C@]2(C(=O)O)CC[C@]3(C)C(=CC[C@@H]4[C@@]5(C)CC[C@H](O)C(C)(C)[C@@H]5CC[C@]43C)[C@H]12` [Compound 7, ursolic acid], the inhibition in words result in assay [3] was “weak inhibitions or inactive”. For the same molecule, in assay [2], the IC50 is 18.2 ± 0.7 µM.
For the molecule `C[C@@H]1CC[C@]2(C(=O)O)CC[C@]3(C)C(=CC[C@@H]4[C@@]5(C)CC[C@H](O)[C@@](C)(CO)[C@@H]5CC[C@]43C)[C@@H]2[C@]1(C)O` [Compound 9, rotundic acid], the “antifungal inhibition in words” value in assay [1] is “weak inhibitions or inactive”.
With `C[C@@H]1O[C@@H](O[C@@H]2[C@@H](O)[C@H](OCCc3ccc(O)c(O)c3)O[C@H](CO)[C@H]2OC(=O)/C=C/c2ccc(O)c(O)c2)[C@H](O)[C@H](O)[C@H]1O` [Compound 12, verbacoside], on α-glucosidase enzyme, the IC50 was found to be 42.4 µM. Also, the “antifungal inhibition in words” value in assay [1] is “weak inhibitions or inactive”.
Consider `[H]/N=C(/NC)NCCC[C@H](N)C(=O)O` [L-NMMA, reference compound], for which the IC50 in assay [2] came out at 41.3 µM.
As for `CC1(C)S[C@@H]2[C@H](NC(=O)[C@H](N)c3ccccc3)C(=O)N2[C@H]1C(=O)O` [ampicillin, reference compound], in assay [3] (read-out: MIC values against four bacteria), the MIC is 3.12 to 6.25 µM (≈ 1.09 to 2.18 µg/mL).
